We go through 15 molecules from ChEMBL document CHEMBL1926649, “New cholesterol esterase inhibitors based on rhodanine and thiazolidinedione scaffolds” (Bioorg Med Chem, 2011).

The species named for assay [1] is Sus scrofa. Nature of the assay: Inhibition of pig pancreatic cholesterol esterase assessed as residual enzyme activity at infinite compound concentration preincubated for 5 mins by spectrophotometry. The essentials:
(§1)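 Porcine CEase in 100 mM sodium phosphate, 100 mM NaCl, pH 7.0, with 6 mM taurocholate (final), 3% acetonitrile, 3% DMSO. Inhibitor pre-mixed with 200 µM pNPB for 5 min at 25 °C. Reaction started with enzyme (10 ng/mL final), A405 followed for 6 min. Rates taken from linear steady-state turnover. Duplicates at five inhibitor concentrations. Residual activity at infinite [I] and IC50 come from non-linear regression of rate versus [I].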

Assay [2] can be described thus: Inhibition of pig pancreatic cholesterol esterase preincubated for 5 mins by spectrophotometry. The arrangement: species or system Sus scrofa. An outline of the steps:
as §1

The target of the next assay is Acetylcholinesterase (Electrophorus electricus, UniProt O42275). Nature of the assay: Inhibition of Electrophorus electricus acetylcholinesterase preincubated for 15 mins by spectrophotometry.
Chain of Acetylcholinesterase (O42275 whole entry): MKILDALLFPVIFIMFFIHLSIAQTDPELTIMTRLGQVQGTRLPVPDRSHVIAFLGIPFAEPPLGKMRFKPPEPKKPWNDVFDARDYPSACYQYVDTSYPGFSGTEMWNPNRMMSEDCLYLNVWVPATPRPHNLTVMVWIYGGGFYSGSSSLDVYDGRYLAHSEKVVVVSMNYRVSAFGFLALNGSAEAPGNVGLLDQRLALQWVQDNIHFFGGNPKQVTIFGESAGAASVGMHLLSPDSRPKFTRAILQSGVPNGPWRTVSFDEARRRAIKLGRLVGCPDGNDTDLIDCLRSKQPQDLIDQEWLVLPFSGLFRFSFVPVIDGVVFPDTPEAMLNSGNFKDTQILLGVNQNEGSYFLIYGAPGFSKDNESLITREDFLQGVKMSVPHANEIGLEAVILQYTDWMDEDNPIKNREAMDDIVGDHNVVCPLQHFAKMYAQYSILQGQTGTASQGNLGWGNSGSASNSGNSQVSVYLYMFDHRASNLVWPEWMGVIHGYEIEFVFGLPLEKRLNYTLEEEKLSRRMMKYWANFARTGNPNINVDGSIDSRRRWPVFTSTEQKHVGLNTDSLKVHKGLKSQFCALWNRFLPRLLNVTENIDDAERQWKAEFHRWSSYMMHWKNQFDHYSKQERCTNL
Assay [3] is described as follows: Selectivity ratio of IC50 for Electrophorus electricus acetylcholinesterase to IC50 for pig cholesterol esterase. The essentials:
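IC50 ratio taken between two assays. AChE: E. electricus enzyme, 15 min preincubation, ATCh 500 µM with DTNB, read at 412 nm, pH 7.3. Porcine CEase: 10 ng/mL, 5 min preincubation of inhibitor with substrate, pNPB 200 µM with taurocholate 6 mM, read at 405 nm, pH 7.0.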

The species named for assay [4] is Sus scrofa. Nature of the assay: Ratio of binding affinity to free pig pancreatic cholesterol esterase to binding affinity to substrate-bound pig pancreatic cholesterol esterase. The essentials: (§2)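 Porcine CEase, pNPB hydrolysis read at 405 nm, 25 °C, pH 7.0 phosphate/NaCl buffer with 6 mM taurocholate. Quadruplicates covered five inhibitor levels (2–10 µM) crossed with five substrate levels (100–300 µM), after a 5 min preincubation. The uninhibited rate at 200 µM substrate was set to 100%. Ki, α and β come from replots of specific velocity using σ/[1+σ], with σ = [S]/Km and a separately determined Km.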

The nature of assay [5]: Mixed inhibition of pig pancreatic cholesterol esterase preincubated for 5 mins by specific velocity plot analysis. Set-up: species or system Sus scrofa. The essentials:
as §2

For `CCCc1ccccc1NC(=O)[C@H](CO)NC(=O)c1ccc(/C=C2\SC(=O)NC2=O)cc1`, the Activity in the assay listed under Sus scrofa [1] stood at 12%. Besides, the IC50 in assay [2] is 5.7 µM; against Acetylcholinesterase, above 100 µM. Further, the Ratio IC50 in assay [3] was above 15.
Turning to `CCCc1ccccc1OCC(O)COc1ccc(/C=C2\SC(=O)NC2=O)cc1` (racemic), in the assay listed under Sus scrofa [1], the Activity was found to be 17%. Besides, the half-inhibitory concentration (IC50) in assay [2] is 5.89 µM; against Acetylcholinesterase, above 100 µM. Besides, the Ratio IC50 in assay [3] is above 15.
`CCCc1ccccc1NC(=O)[C@H](Cc1ccccc1)NC(=O)c1ccc(/C=C2\SC(=O)NC2=O)cc1`: the IC50 in assay [2] turned out to be 40 µM; at Acetylcholinesterase it was 14 µM.
With `CCCc1ccccc1NC(=O)[C@H](COC(C)(C)C)NC(=O)c1ccc(/C=C2\SC(=S)NC2=O)cc1`, the IC50 in assay [2] is 6.07 µM; at Acetylcholinesterase, 21.6 µM.
For the molecule `CCCc1ccccc1NC(=O)[C@H](COC(C)(C)C)NC(=O)c1ccc(/C=C2\SC(=O)NC2=O)cc1`, the IC50 in assay [2] was 85 µM; at Acetylcholinesterase, 66 µM.
In the case of `CCCc1ccccc1NC(=O)[C@H](COCc1ccccc1)NC(=O)c1ccc(/C=C2\SC(=S)NC2=O)cc1`, the Activity in the assay filed under Sus scrofa [1] is 25%. In addition, the figures for the IC50 (in assay [2]; against Acetylcholinesterase) were 1.44 µM and 25 µM, respectively. For the same molecule, the Ratio IC50 in assay [3] was 17.
In the case of `CCCc1ccccc1NC(=O)[C@H](C)NC(=O)c1ccc(/C=C2\SC(=S)NC2=O)cc1`, the concentration for half-maximal inhibition (IC50) in assay [2] was 50 µM; at Acetylcholinesterase, above 100 µM.
With `O=C1NC(=O)/C(=C/c2ccc(C(=O)O)cc2)S1`, the IC50 (in assay [2]; at Acetylcholinesterase) was above 100 µM in each case.
In the case of `CCCc1ccccc1NC(=O)[C@H](Cc1ccc(O)cc1)NC(=O)c1ccc(/C=C2\SC(=S)NC2=O)cc1`, the IC50 in assay [2] was found to be 14.5 µM; on Acetylcholinesterase it was 57 µM.
As for `O=C1NC(=S)S/C1=C\c1ccc(C(=O)O)cc1`, the IC50 (in assay [2]; against Acetylcholinesterase) was above 100 µM each time.
Take `CCCc1ccccc1NC(=O)[C@H](Cc1ccccc1)NC(=O)c1ccc(/C=C2\SC(=S)NC2=O)cc1`: the IC50 in assay [2] was 40 µM; against Acetylcholinesterase, 43 µM.
Taken in the same sequence, the figures for `CCCc1ccccc1NC(=O)[C@H](C)NC(=O)c1ccc(/C=C2\SC(=O)NC2=O)cc1` were 54 µM and above 100 µM.
Taken in the same sequence, the figures for `CCCc1ccccc1NC(=O)[C@H](CO)NC(=O)c1ccc(/C=C2\SC(=S)NC2=O)cc1` were 31 µM and above 100 µM.
As for `O=C1NC(=O)/C(=C/c2ccccc2)S1`, the IC50 (in assay [2]; on Acetylcholinesterase) was above 100 µM in each case.
Turning to `CCCc1ccccc1OCC(O)COc1ccc(/C=C2\SC(=S)NC2=O)cc1` (racemic), the Activity in the assay filed under Sus scrofa [1] was found to be 18%. Besides, the IC50 was determined as 1.76 µM in assay [2] and 5.14 µM on Acetylcholinesterase. In addition, in the assay filed under Sus scrofa [4], the Ratio stood at 5.5. This molecule also yielded a Ki in assay [5] of 1.22 µM.
